Calls of active or inactive are those of the source.
What was measured:
Influenza A virus [1] = experiment: Antimicrobial activity against Influenza A virus (A/Puerto Rico/8/34(H1N1)) infected in BALB/c mouse assessed as increase in mouse survival at 0.017 mg/kg, itn administered 11 hrs post infection for 5 days […] infection; assay type: functional, organism-based; set-up: dose 0.017 mg/kg; conditions: A/Puerto Rico/8/1934(H1N1)
In short: (§1)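 Female BALB/c mice (5–6 weeks) infected intranasally with A/PR/8/34 at 100 PFU, n = 10 per group. Each mouse got one intranasal dose at 11 hpi plus oral doses twice daily from 11 hpi to 120 hpi. Drug went by one route and saline by the other, all in saline vehicle. Survival was followed daily to day 20 and analysed by Kaplan-Meier with a log-rank test against the saline group.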

Influenza B virus [2] = experiment: Antimicrobial activity against Influenza B virus (B/Hong Kong/05/1972)infected in BALB/c mouse assessed as increase in mouse survival at 0.076 mg/kg, itn administered for 7 days before infection; assay type: functional, organism-based; set-up: dose 0.076 mg/kg
Influenza B virus [3] = experiment: Antimicrobial activity against Influenza B virus (B/Malaysia/2506/2004) infected itn dosed Mustela putorius furo assessed as nasal viral titer treated after 4 hrs post infection measured after 3 days; assay type: functional, organism-based
In short: (§2)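 Ferrets (600–800 g), seronegative by hemagglutination inhibition, anaesthetized with ketamine/xylazine and infected with B/Malaysia/2506/2004, 1,000 PFU/100 μl. From 4 hpi they received either a single intranasal dose (saline, 0.05 or 0.5 μmol/kg) or 25 mg/kg oral twice daily. Nasal wash titers measured by MDCK plaque assay on days 1, 2 and 3, log10 PFU/ml (n = 5). Undetectable samples entered at the lower limit of detection.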

Influenza B virus [4] = experiment: Antimicrobial activity against Influenza B virus (B/Malaysia/2506/2004) infected itn dosed Mustela putorius furo assessed as nasal viral titer treated after 4 hrs post infection measured after 1 day; assay type: functional, organism-based; in short: as §2
Influenza B virus [5] = experiment: Antimicrobial activity against Influenza B virus (B/Malaysia/2506/2004) infected itn dosed Mustela putorius furo assessed as nasal viral titer treated after 4 hrs post infection measured after 2 days; assay type: functional, organism-based; in short: as §2
Influenza A virus [6] = experiment: Antimicrobial activity against Influenza A virus (A/Puerto Rico/8/34(H1N1)) infected in BALB/c mouse assessed as reduction in viral titer in lung at 0.24 mg/kg, itn administered 11 hrs post infection measured after 59 hrs post infection; assay type: functional, organism-based; set-up: dose 0.24 mg/kg; conditions: A/Puerto Rico/8/1934(H1N1)
In short: (§3)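 BALB/c mice infected intranasally with A/PR/8/34 at 30 PFU. Intranasal dosing at 0.5 μmol/kg began at 11 hpi, either repeated twice daily or given once followed by twice-daily saline. Lungs (n = 3) were taken at 35, 59 and 83 hpi and homogenized. Titers were measured by MDCK plaque assay as log10 PFU/lungs. Two-way ANOVA and Dunnett test were applied.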

Influenza B virus [7] = experiment: Antimicrobial activity against Influenza B virus (B/Hong Kong/05/1972) infected in BALB/c mouse assessed as increase in mouse survival at 0.23 mg/kg, itn administered for 7 days before infection measured at day 20; assay type: functional
Influenza A virus [8] = experiment: Antimicrobial activity against Influenza A virus (A/Puerto Rico/8/34(H1N1)) infected in BALB/c mouse assessed as increase in mouse survival at 0.37 mg/kg, itn administered for 7 days before infection; assay type: functional, organism-based; set-up: dose 0.37 mg/kg; conditions: A/Puerto Rico/8/1934(H1N1)
In short: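 Single intranasal dose in saline (50 μl) given to anesthetized female BALB/c mice 7 days before intranasal infection with A/PR/8/34 at 500 PFU, n = 12. Survival was checked daily to day 20. Groups were compared with saline controls by Kaplan-Meier and log-rank test, with Bonferroni adjustment where needed.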

Influenza A virus [9] = experiment: Antimicrobial activity against oseltamivir-sensitive influenza A virus (A/Yokohama/67/2006 (H1N1)) clone 1 infected in BALB/c mouse assessed as reduction in viral titer in lung at 0.080 mg/kg, itn administered post 13 hrs infection measured after 85 hrs post infection; assay type: functional, organism-based; set-up: dose 0.08 mg/kg
In short: (§4)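 Female BALB/c mice infected intranasally with A/Yokohama/67/2006 clone 1. From 13 hpi they received either a single intranasal dose (0.057 or 0.17 μmol/kg) or 1.0 or 10 mg/kg oral twice daily. Lung titers measured at 37, 61 and 85 hpi by MDCK plaque assay, log10 PFU/lungs (n = 3). Detection limit 2.4.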

Influenza A virus [10] = experiment: Antimicrobial activity against oseltamivir-sensitive influenza A virus (A/Yokohama/67/2006 (H1N1)) clone 1 infected in BALB/c mouse assessed as reduction in viral titer in lung at 0.080 mg/kg, itn administered 13 hrs post infection measured after 61 hrs post infection; assay type: functional, organism-based; set-up: dose 0.08 mg/kg; in short: as §4
Influenza A virus [11] = experiment: Antimicrobial activity against Influenza A virus (A/Puerto Rico/8/34(H1N1)) infected in BALB/c mouse assessed as reduction in viral titer in lung at 0.24 mg/kg, itn administered 11 hrs post infection measured after 35 hrs post infection; assay type: functional, organism-based; set-up: dose 0.24 mg/kg; conditions: A/Puerto Rico/8/1934(H1N1); in short: as §3
Influenza A virus [12] = experiment: Antimicrobial activity against Influenza A virus (A/Puerto Rico/8/34(H1N1)) infected in BALB/c mouse assessed as increase in mouse survival at 0.76 mg/kg, itn administered for 7 days before infection; assay type: functional, organism-based; set-up: dose 0.76 mg/kg; conditions: A/Puerto Rico/8/1934(H1N1)
Influenza A virus [13] = experiment: Antimicrobial activity against Influenza A virus (A/Puerto Rico/8/34(H1N1)) infected in BALB/c mouse assessed as reduction in viral titer in lung at 0.027 mg/kg, itn after 11 hrs post infection; assay type: functional, organism-based; set-up: dose 0.027 mg/kg; conditions: A/Puerto Rico/8/1934(H1N1), TDE = time-dependent effect
In short: (§5)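 BALB/c mice infected intranasally with A/PR/8/34 at 30 PFU. Oral drug was given twice daily from 11 hpi with intranasal saline at 11 hpi, or a single intranasal dose at 11 hpi with oral saline on the same schedule. Lungs (n = 3) were harvested at 35, 59 and 83 hpi. Titers were measured by MDCK plaque assay, log10 PFU/lungs.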

Influenza A virus [14] = experiment: Antimicrobial activity against Influenza A virus (A/Puerto Rico/8/34(H1N1)) infected in BALB/c mouse assessed as reduction in viral titer in lung at 0.24 mg/kg, itn administered 11 hrs post infection measured after 83 hrs post infection; assay type: functional, organism-based; set-up: dose 0.24 mg/kg; conditions: A/Puerto Rico/8/1934(H1N1); in short: as §3
Influenza A virus [15] = experiment: Antimicrobial activity against Influenza A virus (A/Puerto Rico/8/34(H1N1)) infected in BALB/c mouse assessed as increase in mouse survival at 0.085 mg/kg, itn administered for 7 days before infection; assay type: functional, organism-based; set-up: dose 0.085 mg/kg; conditions: A/Puerto Rico/8/1934(H1N1)
Influenza B virus [16] = experiment: Antimicrobial activity against Influenza B virus (B/Hong Kong/05/1972) infected in BALB/c mouse assessed as increase in mouse survival at 0.23 mg/kg, itn administered for 7 days before infection; assay type: functional, organism-based; set-up: dose 0.23 mg/kg
Influenza A virus [17] = experiment: Antimicrobial activity against Influenza A virus (A/Puerto Rico/8/34(H1N1)) infected in BALB/c mouse assessed as increase in mouse survival at 0.17 mg/kg, itn for 7 days post infection; assay type: functional, organism-based; set-up: dose 0.17 mg/kg; conditions: A/Puerto Rico/8/1934(H1N1)
Influenza A virus [18] = experiment: Antimicrobial activity against Influenza A virus (A/Puerto Rico/8/34(H1N1)) infected in BALB/c mouse assessed as increase in mouse survival at 0.25 mg/kg, itn administered for 7 days before infection; assay type: functional, organism-based; set-up: dose 0.25 mg/kg; conditions: A/Puerto Rico/8/1934(H1N1)
Influenza A virus [19] = experiment: Antimicrobial activity against Influenza A virus (A/Puerto Rico/8/34(H1N1)) infected in BALB/c mouse assessed as increase in mouse survival at 0.095 mg/kg, itn administered for 7 days before infection; assay type: functional, organism-based; set-up: dose 0.095 mg/kg; conditions: A/Puerto Rico/8/1934(H1N1)
Influenza A virus [20] = experiment: Antimicrobial activity against Influenza A virus (A/Puerto Rico/8/34(H1N1)) infected in BALB/c mouse assessed as increase in mouse survival at 0.17 mg/kg, itn for 1 day post infection; assay type: functional, organism-based; set-up: dose 0.17 mg/kg; conditions: A/Puerto Rico/8/1934(H1N1)
Influenza A virus [21] = experiment: Antimicrobial activity against Influenza A virus (A/Puerto Rico/8/34(H1N1)) infected in BALB/c mouse assessed as increase in mouse survival at 0.17 mg/kg, itn for 4 days post infection; assay type: functional, organism-based; set-up: dose 0.17 mg/kg; conditions: A/Puerto Rico/8/1934(H1N1)
Influenza A virus [22] = experiment: Antimicrobial activity against Influenza A virus (A/Puerto Rico/8/34(H1N1)) infected in BALB/c mouse assessed as increase in mouse survival at 0.017 mg/kg, itn administered 11 hrs post infection for 5 days […] infection measured on day 20; assay type: functional, A/Puerto Rico/8/1934(H1N1); in short: as §1
Influenza A virus [23] = experiment: Antimicrobial activity against Influenza A virus (A/Puerto Rico/8/34(H1N1)) infected in BALB/c mouse assessed as increase in mouse survival at 0.71 mg/kg, itn administered for 7 days before infection; assay type: functional, organism-based; set-up: dose 0.71 mg/kg; conditions: A/Puerto Rico/8/1934(H1N1)
Influenza B virus [24] = experiment: Antimicrobial activity against Influenza B virus (B/Hong Kong/05/1972) infected in BALB/c mouse assessed as increase in mouse survival at 0.71 mg/kg, itn administered for 7 days before infection; assay type: functional, organism-based; set-up: dose 0.71 mg/kg
Influenza A virus [25] = experiment: Antimicrobial activity against Influenza A virus (A/Puerto Rico/8/34(H1N1)) infected in BALB/c mouse assessed as reduction in viral titer in lung at 0.080 mg/kg, itn after 11 hrs post infection; assay type: functional, organism-based; set-up: dose 0.08 mg/kg; conditions: A/Puerto Rico/8/1934(H1N1), TDE = time-dependent effect; in short: as §5
Influenza A virus [26] = experiment: Antimicrobial activity against Influenza A virus (A/Puerto Rico/8/34(H1N1)) infected in BALB/c mouse assessed as increase in mouse survival at 0.17 mg/kg, itn for 12 hrs post infection; assay type: functional, organism-based; set-up: dose 0.17 mg/kg; conditions: A/Puerto Rico/8/1934(H1N1)
Influenza A virus [27] = experiment: Antimicrobial activity against Influenza A virus (A/Puerto Rico/8/34(H1N1)) infected in BALB/c mouse assessed as increase in mouse survival at 0.18 mg/kg, itn administered for 7 days before infection; assay type: functional, organism-based; set-up: dose 0.18 mg/kg; conditions: A/Puerto Rico/8/1934(H1N1)
Influenza A virus [28] = experiment: Antimicrobial activity against oseltamivir-sensitive influenza A virus (A/Yokohama/67/2006 (H1N1)) clone 1 infected in BALB/c mouse assessed as reduction in viral titer in lung at 0.080 mg/kg, itn administered 13 hrs post infection measured after 37 hrs post infection; assay type: functional, organism-based; set-up: dose 0.08 mg/kg; in short: as §4

Measured: Activity

CCCCCCCC(=O)OC[C@@H](O)[C@@H](OC)[C@@H]1OC(C(=O)O)=C[C@H](NC(=N)N)[C@H]1NC(C)=O [LANINAMIVIR OCTANOATE]
active: Influenza A virus [1] | Influenza B virus [2] | Influenza B virus [3] Dose-dependent effect | Influenza B virus [4] Dose-dependent effect | Influenza B virus [5] Dose-dependent effect | Influenza A virus [6] | Influenza A virus [8] | Influenza A virus [9] | Influenza A virus [10] | Influenza A virus [11] | Influenza A virus [12] | Influenza A virus [13] tde | Influenza A virus [14] | Influenza A virus [15] | Influenza B virus [16] | Influenza A virus [17] | Influenza A virus [18] | Influenza A virus [19] | Influenza A virus [20] | Influenza A virus [21] | Influenza A virus [23] | Influenza B virus [24] | Influenza A virus [25] tde | Influenza A virus [26] | Influenza A virus [27] | Influenza A virus [28]
82%: Influenza B virus [7]
30%: Influenza A virus [22]

— ChEMBL document CHEMBL1255395, “Laninamivir prodrug CS-8958, a long-acting neuraminidase inhibitor, shows superior anti-influenza virus activity after a single administration” (Antimicrob Agents Chemother, 2010)
